A selection: hits, their analogues and other compounds. The true share with any hit is near 3.5%.
RGS4 pot = RGS4 potentiation or activation; HEK293 M3R/inducible RGS4, carbachol calcium flux Fluo4; stronger effect = lower value; B-score at 10 µM; actives 0.92% (n = 310,000); AID 463111;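 active means B-score of the integrated calcium signal more than 4 SD below the library mean, with starting fluorescence not abnormally high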;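 further: negative B-score means reduced calcium response which marks RGS4 activation or potentiation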
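Material: Inducible-RGS4 HEK293 cells carrying M3 receptor; also added: carbachol at ECmax as muscarinic agonist stimulus; incubation: compound preincubation 20 min at room temperature before agonist; signal: Fluo4-AM (2 µM) calcium-flux fluorescence, kinetic read; measure: integrated calcium ratio converted to B score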
RGS4 block = human RGS4 inhibition; HEK293 M3R/RGS4 inducible, Fluo-4 calcium flux; stronger effect = higher value; triggered by carbachol at its EC20; actives 0.45% (n = 310,000); P49798; B-score at 10 µM;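 active means B-score, a plate-corrected calcium signal, over three deviations above library mean, with baseline fluorescence within five deviations of library mean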;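 further: RGS4 expression induced by doxycycline in cells with stable M3 receptor; B-score is computed from the integrated fluorescence ratio over baseline after carbachol; higher B-score means a larger calcium signal and so more RGS4 inhibition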
Target sequence (P49798 whole entry, looked up): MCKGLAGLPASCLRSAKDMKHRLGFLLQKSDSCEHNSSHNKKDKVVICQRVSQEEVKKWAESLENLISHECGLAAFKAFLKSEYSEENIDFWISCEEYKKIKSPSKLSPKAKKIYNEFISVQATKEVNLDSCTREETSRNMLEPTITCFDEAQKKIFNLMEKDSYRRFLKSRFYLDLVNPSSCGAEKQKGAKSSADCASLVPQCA
MrgX1 PAM = human MrgX1 positive allosteric modulation, primary screen; MrgX1-HEK293, Fluo-4 calcium flux, FDSS; stronger effect = higher value; B-score at 10 µM; actives 0.63% (n = 310,000);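 active means plate-corrected calcium response at least 3 library SD above typical, normal starting fluorescence, not activating the receptor alone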;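 further: compound read alongside a low EC10 to EC30 dose of BAM8-22 agonist; peak minus trough fluorescence over baseline measured at the second addition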
Target sequence (Q96LB2 whole entry, looked up): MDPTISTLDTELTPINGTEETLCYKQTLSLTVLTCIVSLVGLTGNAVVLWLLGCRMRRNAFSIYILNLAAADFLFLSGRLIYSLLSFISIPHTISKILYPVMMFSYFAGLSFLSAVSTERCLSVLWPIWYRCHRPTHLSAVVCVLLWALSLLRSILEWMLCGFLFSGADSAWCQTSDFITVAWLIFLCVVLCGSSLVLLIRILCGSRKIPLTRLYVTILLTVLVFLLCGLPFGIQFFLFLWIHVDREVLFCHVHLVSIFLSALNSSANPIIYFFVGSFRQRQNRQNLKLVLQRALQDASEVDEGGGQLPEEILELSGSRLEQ
MrgX1 ag = human MrgX1 receptor agonism, primary screen. Q96LB2. MrgX1-HEK293 cells, Fluo-4 calcium fluorescence, agonist mode; stronger effect = higher value. B-score at 10 µM. actives 0.44% (n = 310,000);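 active means calcium response B-score plate-corrected fluorescence ratio at least 3 library SD, with starting fluorescence B-score inside 5 SD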
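Material: MrgX1-expressing HEK293 cells; input: 15,000 cells per well; doses: test compound given as first of three sequential additions; schedule: overnight plating before 1 h dye loading; technique: Fluo-4 NW calcium-flux fluorescence, kinetic read; evaluation: baseline-normalised fluorescence change ratio, B-scored; control set: plate-wise positive and negative controls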
MrgX1 antag = human MrgX1 receptor antagonism, primary screen; Q96LB2; MRGX1-HEK293 calcium flux, Fluo-4, BAM8-22 antagonism; stronger effect = lower value; B-score at 10 µM; actives 1.3% (n = 310,000); AID 588676;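 active means calcium-response B-score plate-corrected more than 3 library SD below zero, starting fluorescence within 5 deviations, no agonist response on first addition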;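 further: peak minus trough fluorescence over baseline after final BAM8-22 challenge near maximal dose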
Numbers stand for hits; n = inactive; x = not tested or not shown; ! = not active in a repeat.

SMILES	RGS4 pot	RGS4 block	MrgX1 PAM	MrgX1 ag	MrgX1 antag
CCOC(=O)COc1nc(-c2ccc(C)cc2)cc(-c2ccco2)c1C#N	n	n	n	n	n
CSc1ccc(CN(C)Cc2cc(=O)oc3c(C)c(C)ccc23)cc1	-7.17	n	n	n	n
CCOc1cc(/C=C2\C(=N)N3N=C(S(=O)(=O)CC)SC3=NC2=O)ccc1OC(=O)c1ccco1	n	n	n	n	n
O=C(O)Cc1sc(N/N=C\c2ccncc2)nc1-c1ccccc1	n	n	n	n	-5.8
Clc1ccc(CON/C=N/c2ncnc3sccc23)cc1	n	n	n	n	n
CCOC(=O)c1c(CSC(=N)N)n(-c2ccc(C)cc2)c2cc(Br)c(OC(C)=O)cc12	n	n	n	n	-7.6
O=C(Oc1cc(Cl)cc(Cl)c1)c1cnc2n(c1=O)CCS2	n	n	n	n	n
CCN(c1ccccc1)S(=O)(=O)c1ccc(Cl)c(C(=O)OCC(=O)c2[nH]c(C)c(C(C)=O)c2C)c1	-7.2	n	n	n	n
Cc1cc(C[n+]2ccccc2)c2nsnc2c1	n	n	n	n	n
COCCn1c(=O)[nH]c2cc(C(=O)N3CCN(c4ccc(OC)cc4)CC3)ccc2c1=O	n	n	n	n	n
Cc1ccc2[nH]c3c(c2c1)CN(C(=O)CN1CCN(c2cccc(C)c2C)CC1)CC3	n	n	n	n	n
CCS(=O)(=O)N1CCC2(CC1)OCCN2S(=O)(=O)c1ccc(OC)cc1	n	n	x	x	x
CCS(=O)(=O)C1=NN2C(=N)/C(=C\c3ccc(OC(=O)c4ccco4)c(Br)c3)C(=O)N=C2S1	n	n	n	72.9	n
O=C(O)C1CCCN(C(=O)c2cccc3ccccc23)C1 (centres undefined)	n	n	n	n	n
COc1ccc(CNC(=O)CN2C(=O)COc3ccc(S(=O)(=O)N4CCCC4)cc32)cc1	n	n	n	n	n
CCN1C(=O)/C(=C2\SC(=S)N(NC(=O)c3ccccc3O)C2=O)c2ccccc21	n	n	15	n	n
COc1cccc(C2c3c(oc4ccccc4c3=O)C(=O)N2Cc2ccco2)c1 (centres undefined)	n	n	n	n	n
Cc1ccc(C(=O)c2no[n+]([O-])c2C(=O)c2ccc(C)cc2)cc1	-8.8	n	n	31	n
CS(=O)(=O)Nc1ccccc1C(=O)Nc1ccccc1Cl	n	n	n	n	n
CCCCC(=O)Nc1ccc(C2C(=O)c3ccccc3C2=O)cc1	n	n	n	n	n
NC(=O)Cn1nc([N+](=O)[O-])nc1Oc1ccccc1F	n	n	n	n	n
CCOC(=O)c1c(-c2cccc([N+](=O)[O-])c2)csc1NC(=O)C1CCCCC1	-9.2	n	n	n	n
Cc1ccc(S(=O)(=O)c2c(C)cc(C)nc2Oc2cccc(C(F)(F)F)c2)cc1	-8.2	n	n	n	n
Cc1ccc(NC(=O)/C(C#N)=C/c2ccc(C)s2)c(C)c1	n	n	n	n	-4.7
O=c1c2ccc([N+](=O)[O-])cc2ncn1CCOc1ccc(Cl)cc1	-8.2	n	n	n	n
SMILES	RGS4 pot	RGS4 block	MrgX1 PAM	MrgX1 ag	MrgX1 antag
Nc1ncnc2c1ncn2[C@@H]1O[C@H](COP(=O)(O)OP(=O)(O)OP(=O)(O)O)[C@@H](O)[C@H]1O	x	x	n	45	n
Cc1cc(F)ccc1Oc1cc(NN2CCCCC2)c([N+](=O)[O-])cc1[N+](=O)[O-]	n	n	n	n	n
Nc1nn(-c2ccccc2)c(N)c1N=Nc1ccccc1F	n	n	n	n	n
COc1cccc2cc(C(=O)CS(=O)(=O)c3ccc(C(C)(C)C)cc3)c(=O)oc12	n	n	n	n	n
CCC(Oc1ccc2c(=O)c(-c3ccccc3OC)coc2c1)C(=O)OCc1ccccc1 (centres undefined)	-7.61	n	n	n	n
Cc1ccc[n+](C2C(c3ccc([N+](=O)[O-])cc3)C(C#N)=C([S-])NC2(O)C2CC2)c1 (centres undefined)	n	n	n	n	n
Cc1nn(-c2ccccc2)c(Cl)c1/C=N/NC(N)=O	n	n	n	n	n
O=C(Nc1ccc(Cl)cc1)Nc1ccc2c(c1)N1CCN=C1S2	n	n	n	n	-5.2
CCOC(=O)/C(=N/Nc1ccc(C)cc1)S(=O)(=O)c1ccc(Cl)cc1	-8	n	n	n	n
COc1cc2ccccc2cc1C(=O)Nc1ccccc1N1CCCC1	-7.3	n	n	n	n
CN(C)CCOC1c2ccccc2CSc2ccccc21 (centres undefined)	-8.9	n	n	n	n
O=C(NC1CCN(Cc2ccccc2)CC1)c1ccccc1OCc1ccccc1	n	n	n	n	n
O=c1c2ccc([N+](=O)[O-])cc2ncn1CCOc1cccc(Br)c1	n	n	n	n	n
CC(=O)NC1C(Oc2cccc(C)c2)OC2COC(c3ccco3)OC2C1O (centres undefined)	-7.34	n	n	n	n
CC1Cc2ccccc2N1C(=O)CN1CCC(n2nnc3cc(C(F)(F)F)ccc32)CC1 (centres undefined)	n	n	n	n	n
Cc1cccc(C)c1NC(=O)c1sccc1SCc1cccc(C(F)(F)F)c1	n	n	n	n	-5.02
Cc1ncoc1C(=O)Nc1nccs1	n	n	n	n	n
COc1ccc(C(=O)N2c3ccccc3C=CC2C#N)cc1 (centres undefined)	-7.4	n	n	n	n
CCCS(=O)(=O)c1c(S(=O)(=O)CCC)c2cnccn2c1C(=O)c1ccc(OC)cc1	n	n	13	n	n
CCn1cc(C(=O)NCCCN2CCCC(C)C2)c(=O)c2cc(S(=O)(=O)N3CCc4ccccc4C3)ccc21 (centres undefined)	-7.2	n	n	n	n
COC1=C(c2ccccc2)C(=O)c2ccccc2C1=O	n	n	7.2	n	n
O=C1CCC(/C=C/c2ccccc2)=NN1Cc1ccccc1	n	n	10	n	n
Cc1cccc(N2C(=O)N3[C@H](c4ccc(Br)cc4)[C@@H]4C(=O)N(C(C)(C)C)C(=O)[C@@H]4[C@]3(Cc3ccc(Cl)cc3)C2=O)c1	n	n	n	n	n
Cc1nc(C(=O)Nc2ccccc2)sc1C(=O)Nc1ccccc1	n	n	n	n	n
CC1N(C)c2cccc3cccc(c23)N1C	n	n	n	32.6	n
SMILES	RGS4 pot	RGS4 block	MrgX1 PAM	MrgX1 ag	MrgX1 antag
COc1ccc(OC)c(NC(=O)c2c(NC(=O)CCC(=O)O)sc3c2CCCCC3)c1	n	n	7	n	n
O=C(CCSc1ccc(Cl)cc1)NC1CCCC1	n	n	n	n	n
Cc1ccc(CCNC(=O)Cn2ccc3cc(S(=O)(=O)N4CCCC4)ccc32)cc1	n	n	n	n	n
Cc1ccc(-c2[nH]c3ccccc3c2SCCN)cc1	n	n	n	n	n
CCCn1c(NC(=S)Nc2ccccc2)nc2ccccc21	n	n	n	n	n
Nc1ccc(Oc2cccc(Oc3ccc(N)cc3)c2)cc1	n	n	n	n	n
O=C(c1ccccc1)N1CCN(c2ncccn2)CC1	n	n	n	n	n
